“Also recorded” adds a separate entry of the source. Like-named read-outs stand apart in the source and are kept apart here.
Assays:
[1] = tested on: fractional DOPAC release from rat striatal slice preparations; experiment: Fractional DOPAC release from superfused striatal slices; type: cell-based; details: 30 min superfusion before METH, 0.3–30 μM
Outline: (§1)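 Rat coronal striatal slices are preincubated 60 min at 34 °C in Krebs buffer, then superfused at 1 ml/min for 60 min. Two 5-min basal samples are collected into 0.1 M perchloric acid. Test compound (one concentration per slice, 0.3–30 μM) runs 30 min, then with 5 μM METH for 15 min, then alone for 20 min. Buffer-control and METH-control slices are included. Superfusate is ascorbate-oxidase treated and analysed by HPLC-electrochemical detection.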

[2] = molecular target: T1, DAT (Rattus norvegicus, UniProt P23977); experiment: Inhibition of [3H]DA uptake at DAT in synaptosomal preparations; type: biochemical; details: read-out: DAT Ki value ([3H]DA uptake); synaptosomes
T1 sequence (P23977 whole entry): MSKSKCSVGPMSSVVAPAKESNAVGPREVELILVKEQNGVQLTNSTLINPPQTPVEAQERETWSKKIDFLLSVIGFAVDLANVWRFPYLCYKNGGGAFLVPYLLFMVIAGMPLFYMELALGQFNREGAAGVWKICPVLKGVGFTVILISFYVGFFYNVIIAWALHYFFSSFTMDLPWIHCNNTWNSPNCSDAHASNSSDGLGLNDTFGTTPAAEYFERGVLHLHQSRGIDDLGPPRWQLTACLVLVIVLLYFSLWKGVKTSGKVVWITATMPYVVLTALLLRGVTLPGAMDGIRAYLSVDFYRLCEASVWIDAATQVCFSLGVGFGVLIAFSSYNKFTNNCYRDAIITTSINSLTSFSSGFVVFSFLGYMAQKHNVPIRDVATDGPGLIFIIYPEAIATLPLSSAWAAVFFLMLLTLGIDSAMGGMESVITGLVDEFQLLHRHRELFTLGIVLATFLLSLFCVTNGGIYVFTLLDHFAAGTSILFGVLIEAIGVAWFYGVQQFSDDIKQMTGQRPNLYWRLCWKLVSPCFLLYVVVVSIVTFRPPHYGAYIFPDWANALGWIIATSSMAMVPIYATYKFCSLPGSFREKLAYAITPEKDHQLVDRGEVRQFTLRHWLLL
Outline: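 Synaptosomes are preincubated with test compound (1 nM–100 μM) for 5 min at 34 °C, then placed on ice. [3H]DA is added from a 0.1 μM solution, followed by a further 10 min at 34 °C. Nonspecific uptake is defined with 10 μM nomifensine.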

[3] = molecular target: T2, VMAT2 (Rattus norvegicus, UniProt Q01827); type: binding; details: whole rat brain vesicles, mean±SEM; for Ki: read-out: [3H]DTBZ binding Ki, 5 nM [3H]DTBZ
T2 sequence (Q01827 whole entry, the tested form may be a part): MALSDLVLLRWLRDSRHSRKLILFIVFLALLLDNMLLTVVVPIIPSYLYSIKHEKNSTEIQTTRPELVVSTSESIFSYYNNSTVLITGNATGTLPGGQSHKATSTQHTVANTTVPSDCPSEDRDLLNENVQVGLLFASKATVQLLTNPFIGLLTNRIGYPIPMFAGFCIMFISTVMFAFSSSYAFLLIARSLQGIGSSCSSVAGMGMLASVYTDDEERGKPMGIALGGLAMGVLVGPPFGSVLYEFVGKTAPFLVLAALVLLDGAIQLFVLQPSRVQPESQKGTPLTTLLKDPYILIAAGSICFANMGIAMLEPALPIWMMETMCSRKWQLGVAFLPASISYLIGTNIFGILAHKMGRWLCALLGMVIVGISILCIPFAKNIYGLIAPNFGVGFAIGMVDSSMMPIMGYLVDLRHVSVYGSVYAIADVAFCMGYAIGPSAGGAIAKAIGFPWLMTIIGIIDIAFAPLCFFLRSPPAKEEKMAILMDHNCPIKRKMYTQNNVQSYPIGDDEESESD

[4] = tested on: METH-evoked DA release from striatal slices; experiment: Inhibition of METH-evoked DA release from superfused striatal slices; type: cell-based, rat; details: for Imax for inhibition of METH-evoked DA release / IC50: METH 5 μM, total DA overflow, striatal slices; for Effect of analog alone on fractional DA release: analog alone in superfusion buffer, 0.3–30 μM; for IC50: read-out: IC50 for inhibition of METH-evoked DA release
Outline: as §1

[5] = molecular target: T2, VMAT2; type: biochemical
[6] = molecular target: T2, VMAT2; experiment: Kinetic analysis of inhibition of [3H]DA uptake at VMAT2; type: biochemical; details: for Vmax of [3H]DA uptake at VMAT2: analog at its Ki concentration, control 29.9±4.30; for Mechanism of VMAT2 inhibition: kinetic analysis of [3H]DA uptake
Outline: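 Rat synaptic vesicle suspension was added to assay buffer containing inhibitor or buffer (control), plus [3H]DA across 0.001–5.0 μM. Incubation ran 8 min and was stopped by filtration, then filter-retained radioactivity was counted. Nonspecific uptake was defined with Ro4-1284 (10 μM).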

[7] = tested on: rats; details: cited from earlier work
[8] = Water solubility; type: physicochemical
[9] = tested on: METH-evoked DA release from striatal slices; details: ref Horton, Siripurapu, Norrholm, et al., 2011; cited from earlier work
[10] = tested on: SERT; details: ref Miller et al., 2004; cited from earlier work
[11] = molecular target: T1, DAT; details: ref Miller et al., 2004; cited from earlier work
[12] = tested on: METH addicts; details: ref NCT00439504; cited from earlier work
[13] = rat striatal vesicles, mean±SEM
[14] = read-out: VMAT2 [3H]DA uptake Ki, rat striatal vesicles, 0.1 μM [3H]DA, mean±SEM

c1ccc(C[C@H]2CC[C@@H](Cc3ccccc3)N2)cc1 [AV-2-192, cis-2,5-di(2-benzyl)-pyrrolidine]
Lowest concentration to increase extracellular DOPAC [1]: 3 µM
Ki [2]: 2630 nM
Ki [3]: 1640 ± 120 nM
[3H]DTBZ binding Imax [3]: 100%
Imax for inhibition of METH-evoked DA release [4]: 55%
Effect of analog alone on fractional DA release [4]: did not alter fractional DA release
IC50 [4]: 5200 nM
VMAT2 [3H]DA uptake Imax [5, 13]: 100%
Ki ([5]; read-out: Ki at the DA uptake site on VMAT2): < 10 nM
Ki [5, 14]: 9.3 ± 0.75 nM
Vmax of [3H]DA uptake at VMAT2 [6]: 29.6 ± 7.28 pmol/min/mg
Mechanism of VMAT2 inhibition [6]: competitively inhibit; also recorded: Competitive

COc1ccc(CC[C@H]2CCC[C@@H](CCc3ccc(OC)cc3)N2C[C@@H](O)CO)cc1 (relative stereo) [GZ-793A, (R)-3-[2,6-cis-di(4-methoxyphenethyl)piperidin-1-yl]propane-1,2-diol]
Effect on cue- and METH-induced reinstatement of METH-seeking ([7]; rats, 15 mg/kg, ref Alvers et al., 2012): decrease reinstatement

CN1[C@@H](CCc2ccccc2)CCC[C@H]1CCc1ccccc1 [Lobelane, N-methyl-2,6-bis(cis-phenylethyl)piperidine, reference compound]
Water solubility (in words) [8]: decreased water solubility

CN1C/C(=C\c2ccc(Cl)cc2Cl)C/C(=C/c2ccc(Cl)cc2Cl)C1 [UKMH-106, (3Z,5Z)-3,5-bis(2,4-dichlorobenzylidene)-1-methylpiperidine]
Water solubility (in words) [8]: improved water solubility
Inhibition of METH-evoked DA release (in words) [9]: inhibited

CN1[C@@H](Cc2ccccc2)CC[C@H]1Cc1ccccc1 [AV-2-197, 1-methyl-cis-2,5-di(2-benzyl)-pyrrolidine]
Lowest concentration to increase extracellular DOPAC [1]: 10 µM
Ki [2]: 5400 nM
Ki [3]: 2460 ± 420 nM
[3H]DTBZ binding Imax [3]: 96±1%
Imax for inhibition of METH-evoked DA release [4]: 63%
Effect of analog alone on fractional DA release [4]: did not alter fractional DA release
IC50 [4]: 4200 nM
Increased affinity for the DA uptake site on VMAT2 compared with AV-1-229A [5]: 14 orders-of-magnitude
VMAT2 [3H]DA uptake Imax [5, 13]: 100%
Ki [5, 14]: 19 ± 0.91 nM
Vmax of [3H]DA uptake at VMAT2 [6]: 22.0 ± 4.36 pmol/min/mg
Mechanism of VMAT2 inhibition [6]: competitively inhibit; also recorded: Competitive

CN1C(/C=C\c2ccccc2)CCCC1/C=C\c1ccccc1 (stereo not drawn) [MTD, N-methyl-2,6-bis(cis-phenylethenyl) piperidine]
Fold lower affinity for SERT compared with lobeline [10]: 6.5 fold
Water solubility (in words) [8]: limited solubility
Fold higher affinity for DAT compared with lobeline [11]: 100 fold

Cl.c1ccc(CC[C@@H]2CC[C@H](CCc3ccccc3)N2)cc1 [AV-1-228, cis-2,5-di-(2-phenethyl)-pyrrolidine hydrochloride]
Ki [3]: 2660 ± 370 nM
[3H]DTBZ binding Imax [3]: 100%
VMAT2 [3H]DA uptake Imax [5, 13]: 100%
Ki [5, 14]: 28 ± 1 nM

CN1[C@@H](CC(=O)c2ccccc2)CCC[C@H]1C[C@H](O)c1ccccc1 [Lobeline, reference compound]
Effect on locomotor activity in response to METH ([7]; adult male rats, 3 mg/kg 10 min prior to METH 1 mg/kg, 10 consecutive days, ref Miller, Green, et al. (2000)): significantly reduced locomotor activity
Safety in phase 1b clinical trials [12]: safe
